Source: ChEMBL document CHEMBL1156178, “Discovery of novel 6,6-heterocycles as transient receptor potential vanilloid (TRPV1) antagonists” (J Med Chem, 2010)
pIC50: −log10 of the molar value. Converted amounts (≈) assume the structure as drawn. The source made the active and inactive calls. No cut-off for these calls is given here.

Legend:
[1] = biological target: T1, Transient receptor potential cation channel subfamily V member 1 (Rattus norvegicus, UniProt O35433); assay: Inhibition of rat TRPV1
T1 sequence (O35433 whole entry): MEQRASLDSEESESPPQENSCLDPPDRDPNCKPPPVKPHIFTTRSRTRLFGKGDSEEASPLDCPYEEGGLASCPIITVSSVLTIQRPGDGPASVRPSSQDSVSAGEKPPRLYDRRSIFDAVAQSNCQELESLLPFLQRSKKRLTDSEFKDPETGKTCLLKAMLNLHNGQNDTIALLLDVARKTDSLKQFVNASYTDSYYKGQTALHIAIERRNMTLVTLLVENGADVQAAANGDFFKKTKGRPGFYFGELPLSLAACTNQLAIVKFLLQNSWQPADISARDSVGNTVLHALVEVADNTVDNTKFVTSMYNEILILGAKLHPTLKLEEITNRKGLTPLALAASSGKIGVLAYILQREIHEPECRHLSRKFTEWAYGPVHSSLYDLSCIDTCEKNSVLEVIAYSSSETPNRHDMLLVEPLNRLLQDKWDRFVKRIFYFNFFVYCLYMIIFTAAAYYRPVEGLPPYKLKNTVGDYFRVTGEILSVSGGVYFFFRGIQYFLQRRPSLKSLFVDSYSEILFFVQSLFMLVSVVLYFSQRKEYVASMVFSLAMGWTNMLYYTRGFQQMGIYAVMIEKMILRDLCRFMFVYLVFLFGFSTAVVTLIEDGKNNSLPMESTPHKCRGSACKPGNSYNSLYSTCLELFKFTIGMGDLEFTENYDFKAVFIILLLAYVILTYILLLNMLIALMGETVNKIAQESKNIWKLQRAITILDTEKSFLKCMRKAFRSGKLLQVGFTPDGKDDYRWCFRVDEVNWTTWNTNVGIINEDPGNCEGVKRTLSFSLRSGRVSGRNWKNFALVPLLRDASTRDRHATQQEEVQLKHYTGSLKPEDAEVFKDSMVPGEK

[2] = biological target: Transient receptor potential cation channel subfamily V member 1 (Homo sapiens, UniProt Q8NER1); assay: Antagonist activity at human recombinant TRPV1 expressed in HEK293 cells assessed as inhibition of capsaicin-induced calcium mobilization by FLIPR assay
Chain of Transient receptor potential cation channel subfamily V member 1 (Homo sapiens, UniProt Q8NER1) (Q8NER1 whole entry): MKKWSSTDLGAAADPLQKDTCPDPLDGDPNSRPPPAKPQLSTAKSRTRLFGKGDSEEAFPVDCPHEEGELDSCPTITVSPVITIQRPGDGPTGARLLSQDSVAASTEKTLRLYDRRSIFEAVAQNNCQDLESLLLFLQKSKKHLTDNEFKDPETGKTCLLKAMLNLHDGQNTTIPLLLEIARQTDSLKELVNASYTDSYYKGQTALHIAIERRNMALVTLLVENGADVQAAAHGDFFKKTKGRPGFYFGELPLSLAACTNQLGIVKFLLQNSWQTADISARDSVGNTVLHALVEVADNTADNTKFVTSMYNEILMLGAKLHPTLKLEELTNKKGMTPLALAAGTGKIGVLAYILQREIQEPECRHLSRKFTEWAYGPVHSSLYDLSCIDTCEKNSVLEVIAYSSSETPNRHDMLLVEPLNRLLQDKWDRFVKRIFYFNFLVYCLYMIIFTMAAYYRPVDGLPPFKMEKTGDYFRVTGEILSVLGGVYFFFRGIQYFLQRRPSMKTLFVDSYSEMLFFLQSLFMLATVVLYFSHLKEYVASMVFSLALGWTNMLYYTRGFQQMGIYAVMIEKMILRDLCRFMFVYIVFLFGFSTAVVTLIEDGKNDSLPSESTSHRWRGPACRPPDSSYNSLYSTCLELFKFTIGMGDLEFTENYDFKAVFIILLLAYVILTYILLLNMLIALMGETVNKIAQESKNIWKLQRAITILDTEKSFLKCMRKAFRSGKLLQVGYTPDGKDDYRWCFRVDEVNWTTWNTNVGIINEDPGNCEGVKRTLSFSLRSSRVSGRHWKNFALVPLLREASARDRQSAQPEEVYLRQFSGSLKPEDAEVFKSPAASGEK

[3] = Solubility in 0.1 N HCL after 4 hrs by HPLC/MS analysis; assay type: physicochemical
[4] = AUC (0 to 24 hrs) in rat at 1 mg/kg, po; assay type: ADME, organism-based; parameters: time < 24 hr, dose 1 mg/kg, route oral; conditions: plasma
[5] = Equilibrium solubility in at pH 7.4; assay type: physicochemical; conditions: buffer
[6] = Plasma concentration in complete Freund's adjuvant treated Sprague-Dawley rat at 10 mg/kg, po qd for 2 days administered 24 hrs after CFA challenge after 2 hrs last post dose; assay type: ADME, organism-based; parameters: dose 10 mg/kg, route oral
[7] = biological target: T1, Transient receptor potential cation channel subfamily V member 1; assay: Inhibition of rat TRPV1 at pH 5 to 5.5
[8] = Plasma concentration in carrageenan treated rat at 3 mg/kg, po administered 2 hrs after carrageenan challenge measured after 1 hr; assay type: ADME, organism-based; parameters: dose 3 mg/kg, route oral
[9] = Clearance in rat at 1 mg/kg, iv and 1 mg/kg, po; assay type: ADME, organism-based; conditions: in vivo
[10] = Tmax in rat at 1 mg/kg, iv and 1 mg/kg, po; assay type: ADME, organism-based; conditions: in vivo
Rattus norvegicus [11] = assay: Induction of hyperthermia in Sprague-Dawley rat at 3 mg/kg, po qd for 4 days; assay type: organism-based; parameters: dose 3 mg/kg, route oral; conditions: in vivo, 96 h
[12] = biological target: Insulin receptor (Homo sapiens) (UniProt P06213); assay: Inhibition of insulin receptor at 10 uM
[13] = Cmax in rat at 100 mg/kg, po; assay type: ADME, organism-based; parameters: dose 100 mg/kg, route oral; conditions: in vivo
[14] = Inhibition of PKA at 10 uM
[15] = Protein binding in rat plasma; assay type: ADME, cell-free; conditions: read-out: PPB (converted)
[16] = Plasma concentration in complete Freund's adjuvant treated Sprague-Dawley rat at 1 mg/kg, po qd for 3 days administered 24 hrs after CFA challenge after 2 hrs last post dose; assay type: ADME, organism-based; parameters: dose 1 mg/kg, route oral
[17] = biological target: Protein kinase C alpha type (Homo sapiens) (UniProt P17252); assay: Inhibition of PKCalpha at 10 uM
Rattus norvegicus [18] = assay: Induction of hyperthermia in Sprague-Dawley rat at 3 mg/kg, po after 10 hrs; assay type: organism-based; parameters: dose 3 mg/kg, route oral; conditions: in vivo
Rattus norvegicus [19] = assay: Induction of hyperthermia in Sprague-Dawley rat at 3 mg/kg, po after 1 hr; assay type: organism-based; parameters: dose 3 mg/kg, route oral; conditions: in vivo
[20] = AUC (0 to 24 hrs) in rat at 10 mg/kg, po; assay type: ADME, organism-based; parameters: time < 24 hr, dose 10 mg/kg, route oral; conditions: plasma
[21] = Plasma concentration in complete Freund's adjuvant treated Sprague-Dawley rat at 3 mg/kg, po qd for 2 days administered 24 hrs after CFA challenge after 2 hrs last post dose; assay type: ADME, organism-based; parameters: dose 3 mg/kg, route oral
[22] = Half life in rat at 1 mg/kg, iv and 1 mg/kg, po; assay type: ADME, organism-based; conditions: in vivo
[23] = Fraction unbound in rat plasma; assay type: ADME, cell-free
[24] = AUC (0 to 24 hrs) in rat at 100 mg/kg, po; assay type: ADME, organism-based; parameters: time < 24 hr, dose 100 mg/kg, route oral; conditions: plasma
[25] = Tmax in rat at 10 mg/kg, po; assay type: ADME, organism-based; parameters: dose 10 mg/kg, route oral; conditions: in vivo
Rattus norvegicus [26] = assay: Analgesic activity in po dosed rat assessed as reversal of carrageenan-induced thermal hyperalgesia administered 2 hrs after carrageenan challenge; assay type: functional, organism-based
[27] = Plasma concentration in complete Freund's adjuvant treated Sprague-Dawley rat at 10 mg/kg, po qd for 3 days administered 24 hrs after CFA challenge after 2 hrs last post dose; assay type: ADME, organism-based; parameters: dose 10 mg/kg, route oral
LLC-PK1 = assay: Efflux ratio of permeability from […] in MDR1 transfected pig LLC-PK1 cells; assay type: ADME, cell-based, Sus scrofa
[28] = Plasma concentration in complete Freund's adjuvant treated Sprague-Dawley rat at 1 mg/kg, po qd for 2 days administered 24 hrs after CFA challenge after 2 hrs last post dose; assay type: ADME, organism-based; parameters: dose 1 mg/kg, route oral
[29] = biological target: Mitogen-activated protein kinase 3 (Homo sapiens, UniProt P27361); assay: Inhibition of human ERK1
[30] = Metabolic stability in rat liver microsomes assessed as compound remaining at 1 uM after 10 mins by LCMS analysis; assay type: ADME, Microsome; conditions: read-out: Activity
Summary of the method: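 Compound (1 μM) incubated at 37 °C with 0.5 mg/mL male pooled rat liver microsomes; NADPH added to start the reaction. Aliquots were taken at 0 and 10 min and quenched into ice-cold acetonitrile with internal standard, then centrifuged. Parent was monitored as the M+1 ion by ESI-LCMS in selected-ion mode. Percent remaining was taken as the 10 min/0 min signal ratio, corrected by internal-standard recovery.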

[31] = Plasma concentration in complete Freund's adjuvant treated Sprague-Dawley rat at 3 mg/kg, po qd for 3 days administered 24 hrs after CFA challenge after 2 hrs last post dose; assay type: ADME, organism-based; parameters: dose 3 mg/kg, route oral
[32] = Tmax in rat at 100 mg/kg, po; assay type: ADME, organism-based; parameters: dose 100 mg/kg, route oral; conditions: in vivo
[33] = Plasma concentration in complete Freund's adjuvant treated Sprague-Dawley rat at 3 mg/kg, po administered 24 hrs after CFA challenge after 2 hrs post dose; assay type: ADME, organism-based; parameters: dose 3 mg/kg, route oral
[34] = Tmax in rat at 1 mg/kg, po; assay type: ADME, organism-based; parameters: dose 1 mg/kg, route oral; conditions: in vivo
[35] = Plasma concentration in complete Freund's adjuvant treated Sprague-Dawley rat at 1 mg/kg, po administered 24 hrs after CFA challenge after 2 hrs post dose; assay type: ADME, organism-based; parameters: dose 1 mg/kg, route oral
Homo sapiens [36] = organism: Homo sapiens; assay: Fraction unbound in human plasma
MDR1 = assay: Apparent permeability across pig LLC-PK1 cells expressing MDR1; assay type: ADME, cell-based, Sus scrofa
[37] = Ratio of drug level in brain to plasma in rat at 3 mg/kg, po after 1 hr; assay type: ADME, organism-based; parameters: dose 3 mg/kg, route oral
[38] = Plasma concentration in carrageenan treated rat at 1 mg/kg, po administered 2 hrs after carrageenan challenge measured after 1 hr; assay type: ADME, organism-based; parameters: dose 1 mg/kg, route oral
[39] = Cmax in rat at 10 mg/kg, po; assay type: ADME, organism-based; parameters: dose 10 mg/kg, route oral; conditions: in vivo
[40] = Plasma concentration in complete Freund's adjuvant treated Sprague-Dawley rat at 10 mg/kg, po administered 24 hrs after CFA challenge after 2 hrs post dose; assay type: ADME, organism-based; parameters: dose 10 mg/kg, route oral
[41] = Volume of distribution in rat at 1 mg/kg, iv and 1 mg/kg, po; assay type: ADME, organism-based; conditions: in vivo
[42] = Cmax in rat at 1 mg/kg, po; assay type: ADME, organism-based; parameters: dose 1 mg/kg, route oral; conditions: in vivo
Rattus norvegicus [43] = assay: Liver blood flow in rat at 1 mg/kg, iv and 1 mg/kg, po; assay type: ADME, organism-based; conditions: in vivo
[44] = biological target: Mitogen-activated protein kinase 14 (Homo sapiens) (UniProt Q16539); assay: Inhibition of p38alpha at 10 uM
Chain of Mitogen-activated protein kinase 14 (Homo sapiens) (Q16539 whole entry): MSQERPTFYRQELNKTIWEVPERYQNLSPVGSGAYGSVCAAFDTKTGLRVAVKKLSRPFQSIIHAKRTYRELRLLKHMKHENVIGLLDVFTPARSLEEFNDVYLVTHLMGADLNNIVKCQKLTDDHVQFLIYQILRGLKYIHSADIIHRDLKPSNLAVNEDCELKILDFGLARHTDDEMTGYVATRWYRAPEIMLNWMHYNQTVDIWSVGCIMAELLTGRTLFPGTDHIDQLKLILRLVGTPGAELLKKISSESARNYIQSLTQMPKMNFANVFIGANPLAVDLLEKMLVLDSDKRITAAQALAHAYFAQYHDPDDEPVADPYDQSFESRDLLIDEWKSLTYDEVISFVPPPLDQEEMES

[45] = Plasma concentration in carrageenan treated rat at 0.3 mg/kg, po administered 2 hrs after carrageenan challenge measured after 1 hr; assay type: ADME, organism-based; parameters: dose 0.3 mg/kg, route oral
Homo sapiens [46] = organism: Homo sapiens; assay: Protein binding in human plasma; conditions: read-out: PPB (converted)
[47] = biological target: Epidermal growth factor receptor (Homo sapiens) (UniProt P00533); assay: Inhibition of EGFR at 10 uM
Chain of Epidermal growth factor receptor (Homo sapiens) (P00533 whole entry): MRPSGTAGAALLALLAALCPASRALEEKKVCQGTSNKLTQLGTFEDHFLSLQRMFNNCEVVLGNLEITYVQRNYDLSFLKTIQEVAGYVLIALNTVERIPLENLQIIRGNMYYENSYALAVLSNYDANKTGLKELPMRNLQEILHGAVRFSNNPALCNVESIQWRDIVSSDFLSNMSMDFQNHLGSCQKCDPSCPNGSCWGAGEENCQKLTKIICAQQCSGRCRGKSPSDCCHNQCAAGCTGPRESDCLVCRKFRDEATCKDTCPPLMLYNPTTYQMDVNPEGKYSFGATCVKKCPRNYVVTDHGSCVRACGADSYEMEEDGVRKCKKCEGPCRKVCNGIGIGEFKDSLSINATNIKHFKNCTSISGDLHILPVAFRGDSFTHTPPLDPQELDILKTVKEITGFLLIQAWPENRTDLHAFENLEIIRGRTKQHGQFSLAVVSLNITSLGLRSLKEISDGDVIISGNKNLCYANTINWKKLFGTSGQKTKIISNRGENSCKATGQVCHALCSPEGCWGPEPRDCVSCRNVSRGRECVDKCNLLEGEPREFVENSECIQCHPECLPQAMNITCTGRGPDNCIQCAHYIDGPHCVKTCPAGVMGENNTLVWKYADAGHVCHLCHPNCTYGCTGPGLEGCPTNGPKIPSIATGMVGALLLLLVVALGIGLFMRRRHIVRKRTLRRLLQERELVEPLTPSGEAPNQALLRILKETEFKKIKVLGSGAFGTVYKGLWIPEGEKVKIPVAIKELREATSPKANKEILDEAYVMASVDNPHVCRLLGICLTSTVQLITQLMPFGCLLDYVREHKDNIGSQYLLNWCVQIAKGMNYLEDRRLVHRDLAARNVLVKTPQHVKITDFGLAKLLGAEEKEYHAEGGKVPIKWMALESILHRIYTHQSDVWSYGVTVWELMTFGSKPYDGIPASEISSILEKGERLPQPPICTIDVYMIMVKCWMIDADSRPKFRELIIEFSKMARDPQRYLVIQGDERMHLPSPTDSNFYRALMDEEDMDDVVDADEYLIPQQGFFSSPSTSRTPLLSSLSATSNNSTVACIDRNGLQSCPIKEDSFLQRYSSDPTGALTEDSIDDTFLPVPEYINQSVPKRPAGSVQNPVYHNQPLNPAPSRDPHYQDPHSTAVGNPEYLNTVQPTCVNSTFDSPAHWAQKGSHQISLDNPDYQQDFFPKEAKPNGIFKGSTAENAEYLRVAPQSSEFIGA

hERG (KCNH2) = hERG (KCNH2) (Homo sapiens, UniProt Q12809); assay: Inhibition of human ERG expressed in COS7 cells at 10 uM by electrophysiology assay; assay type: cell-based, COS-7; conditions: COS7 cells expressing human ERG
Chain of hERG (KCNH2) (Q12809 whole entry): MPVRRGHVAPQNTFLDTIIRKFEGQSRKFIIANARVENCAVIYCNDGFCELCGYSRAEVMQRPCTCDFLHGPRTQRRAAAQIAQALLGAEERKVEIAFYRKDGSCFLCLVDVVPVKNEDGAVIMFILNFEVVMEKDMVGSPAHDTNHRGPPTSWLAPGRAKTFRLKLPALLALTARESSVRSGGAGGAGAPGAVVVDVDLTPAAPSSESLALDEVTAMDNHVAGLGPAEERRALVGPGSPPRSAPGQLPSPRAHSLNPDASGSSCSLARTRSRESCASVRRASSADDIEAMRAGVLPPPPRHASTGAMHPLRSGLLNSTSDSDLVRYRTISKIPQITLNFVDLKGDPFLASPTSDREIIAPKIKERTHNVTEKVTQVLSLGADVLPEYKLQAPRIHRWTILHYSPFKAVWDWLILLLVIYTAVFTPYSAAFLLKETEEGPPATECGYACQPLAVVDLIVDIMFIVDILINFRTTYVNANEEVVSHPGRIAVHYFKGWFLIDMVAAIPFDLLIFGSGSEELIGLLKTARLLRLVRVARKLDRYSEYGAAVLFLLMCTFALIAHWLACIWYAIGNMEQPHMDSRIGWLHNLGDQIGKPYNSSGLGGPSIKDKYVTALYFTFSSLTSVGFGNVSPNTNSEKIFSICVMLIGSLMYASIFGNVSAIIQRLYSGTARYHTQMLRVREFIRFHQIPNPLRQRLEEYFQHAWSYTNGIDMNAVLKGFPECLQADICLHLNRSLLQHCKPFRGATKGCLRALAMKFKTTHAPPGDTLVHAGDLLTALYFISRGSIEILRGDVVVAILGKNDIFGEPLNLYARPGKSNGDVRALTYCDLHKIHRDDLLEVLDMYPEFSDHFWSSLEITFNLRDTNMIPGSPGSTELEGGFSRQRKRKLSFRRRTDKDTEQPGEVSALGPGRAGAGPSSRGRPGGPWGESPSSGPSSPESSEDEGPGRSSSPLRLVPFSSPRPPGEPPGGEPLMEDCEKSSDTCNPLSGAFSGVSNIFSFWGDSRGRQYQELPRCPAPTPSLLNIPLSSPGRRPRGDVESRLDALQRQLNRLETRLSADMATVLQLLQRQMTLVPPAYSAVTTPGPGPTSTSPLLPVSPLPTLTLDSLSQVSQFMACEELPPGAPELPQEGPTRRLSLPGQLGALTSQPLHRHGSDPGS

Rattus norvegicus [48] = assay: Analgesic activity in rat assessed as complete reversal of carrageenan-induced thermal hyperalgesia at 3 mg/kg, po administered 2 hrs after carrageenan challenge; assay type: functional, organism-based; parameters: dose 3 mg/kg
[49] = Oral bioavailability in rat at 1 mg/kg; assay type: ADME, organism-based; conditions: in vivo
[50] = biological target: Voltage-gated L-type calcium channel (Rattus norvegicus, UniProt P22002+Q02485+P27732); assay: Inhibition of rat L-type calcium channel
Rattus norvegicus [51] = assay: Analgesic activity against CFA-induced inflammatory pain in Sprague-Dawley rat assessed as reversal of decrease in weight bearing at 10 mg/kg, po qd for 3 days administered 24 hrs after CFA challenge; assay type: functional, organism-based; parameters: dose 10 mg/kg
Rattus norvegicus [52] = organism: Rattus norvegicus; assay: Analgesic activity against carrageenan-induced thermal hyperalgesia in rat; assay type: functional; conditions: read-out: MED
[53] = Half life in rat at 2.7 mg/kg, iv and 2 mg/kg, po; assay type: ADME, organism-based; conditions: in vivo

O=C(Nc1ccccc1Br)N[C@@H]1CCN(c2ccc(C(F)(F)F)cn2)C1 [SB-705498]
pIC50 [1]: 7.49

FC(F)(F)c1ccc(Nc2ccnc3nc(-c4ncccc4C(F)(F)F)cnc23)nc1
pIC50 [2]: 9.64 | solubility at 4 h [3]: 8 µg/mL (≈ 18.3 µM)

FC(F)(F)c1ccc(Nc2ccnc3nc(-c4ncccc4C(F)(F)F)ccc23)nc1
AUC(0-t) at 24 h [4]: 0.6 µM·h | solubility thermodynamic [5]: 2 µg/mL (≈ 4.59 µM) | concentration at 2 h [6]: 5230 nM | pIC50 [7]: 8.49 | concentration at 1 h [8]: 1400 nM | clearance [9]: 34 mL/min/kg | Tmax [10]: 1.1 h | Activity (Rattus norvegicus [11]): Non-toxic | inhibition [12]: inactive | Cmax [13]: 12900 nM | inhibition [14]: inactive | fraction unbound [15]: 0.107 | concentration at 2 h [16]: 380 nM | inhibition [17]: inactive | Activity (Rattus norvegicus [18]): Non-toxic | Activity (Rattus norvegicus [19]): Non-toxic | pIC50 [2]: 8.66 | solubility at 4 h [3]: 40 µg/mL (≈ 91.9 µM) | AUC(0-t) at 24 h [20]: 22.6 µM·h | concentration at 2 h [21]: 1330 nM | half-life [22]: 1.4 h | fraction unbound [23]: 0.107 | AUC(0-t) at 24 h [24]: 204 µM·h | Tmax [25]: 3.33 h | Activity (Rattus norvegicus [26]): Dose-dependent effect | concentration at 2 h [27]: 3260 nM | Ratio (LLC-PK1): 1.7 | concentration at 2 h [28]: 390 nM | pIC50 [29]: 6.01 | remaining at 10 min, 1 µM [30]: 100% | concentration at 2 h [31]: 930 nM | Tmax [32]: 6 h | concentration at 2 h [33]: 230 nM | Tmax [34]: 1.1 h | concentration at 2 h [35]: 100 nM | fraction unbound (Homo sapiens [36]): 0.065 | Papp (MDR1): 29.8 ×10⁻⁶ cm/s | Kp at 1 h [37]: 0.3 | concentration at 1 h [38]: 300 nM | Cmax [39]: 2870 nM | concentration at 2 h [40]: 2300 nM | Vd [41]: 3.9 L/kg | Cmax [42]: 240 nM | LBF (Rattus norvegicus [43]): 45% | inhibition [44]: inactive | concentration at 1 h [45]: 60 nM | fraction unbound (Homo sapiens [46]): 0.065 | inhibition [47]: inactive | inhibition at 10 µM (hERG (KCNH2)): 47% | Activity (Rattus norvegicus [48]): Active | bioavailability [49]: 52% | IC50 [50]: 3000 nM | Activity (Rattus norvegicus [51]): Active

FC(F)(F)c1ccc(Nc2cncc3nc(-c4ncccc4C(F)(F)F)ccc23)nc1
pIC50 [2]: 6.34 | solubility at 4 h [3]: 20 µg/mL (≈ 45.9 µM)

FC(F)(F)c1ccc(Nc2ncnc3nc(-c4ncccc4C(F)(F)F)ncc23)cc1
pIC50 [2]: 6.18 | solubility at 4 h [3]: 4 µg/mL (≈ 9.17 µM)

FC(F)(F)c1ccc(Nc2ncnc3nc(-c4ncccc4C(F)(F)F)ccc23)cc1
pIC50 [2]: 9.08 | solubility at 4 h [3]: 9 µg/mL (≈ 20.7 µM)

FC(F)(F)c1ccc(Nc2nccc3nc(-c4ncccc4C(F)(F)F)cnc23)nc1
pIC50 [2]: 7.10 | solubility at 4 h [3]: 12 µg/mL (≈ 27.5 µM)

FC(F)(F)c1ccc(Nc2ccnc3nc(-c4ncccc4C(F)(F)F)ccc23)cc1
pIC50 [2]: 8.21 | solubility at 4 h [3]: 24 µg/mL (≈ 55.3 µM)

FC(F)(F)c1ccc(Nc2ncnc3cc(-c4ncccc4C(F)(F)F)ccc23)cc1 [NGD-8243]
minimal effective dose (Rattus norvegicus [52]): 0.1 mg/kg | half-life [53]: 8 h | solubility at 4 h [3]: 16 µg/mL (≈ 36.8 µM) | remaining at 10 min, 1 µM [30]: 93% | Papp (MDR1): 11 ×10⁻⁶ cm/s
